# High-throughput results: PubChem, several laboratories
# CASP6 VEID inh – inhibitors of human caspase-6. purified caspase-6, Z-VEID-R110 cleavage fluorescence. AID 686996. P55212. actives 0.53% (n = 350,000). inhibition, % at 12.5 µM;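 active means mean inhibition across replicates at least about 35%, with every replicate also reaching that limit, limit read from the data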
# LEDGF integ inh – blocks HIV-1 LEDGF/p75-dependent DNA integration. inhibition, % at 3.7 µM. actives 0.64% (n = 370,000). TR-FRET IN-LEDGF/p75 DNA integration, Eu/Cy5;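 active means inhibition above the screen-wide mean plus 3 SD, cut at about 13% in these data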;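 further: signal is the Cy5 over europium emission ratio at 671 and 618 nm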
# MBD2 DNA inh – blocks human MBD2 binding to methylated DNA; actives 0.31% (n = 370,000); TR-FRET, MBD2 binding to methylated oligonucleotide; inhibition, % at 4.4 µM; Q9UBB5; AID 686964; in the data active means inhibition above about 13%
# Target sequence (Q9UBB5 whole entry, looked up): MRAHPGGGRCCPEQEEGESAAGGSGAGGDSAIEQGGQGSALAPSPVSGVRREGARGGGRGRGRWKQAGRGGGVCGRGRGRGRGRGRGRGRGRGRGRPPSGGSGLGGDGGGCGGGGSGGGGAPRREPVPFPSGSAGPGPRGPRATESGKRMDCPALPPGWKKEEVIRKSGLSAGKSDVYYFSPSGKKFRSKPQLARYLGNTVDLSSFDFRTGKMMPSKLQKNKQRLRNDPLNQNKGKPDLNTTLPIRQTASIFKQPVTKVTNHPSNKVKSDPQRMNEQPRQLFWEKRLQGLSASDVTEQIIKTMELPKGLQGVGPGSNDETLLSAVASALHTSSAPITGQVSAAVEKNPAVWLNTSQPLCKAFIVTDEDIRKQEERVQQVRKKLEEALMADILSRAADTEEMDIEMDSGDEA
# TDP2 inh – blocks human TDP2 phosphodiesterase activity; O95551; recombinant TDP2, T5PNP hydrolysis, p-nitrophenol absorbance 415 nm; inhibition, % at 12.8 µM; actives 0.34% (n = 370,000);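 active means inhibition above the mean of all tested compounds plus 3 SD, set per campaign, cut at about 25% in these data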
#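 test system = human TDP2 enzyme | input = TDP2 enzyme at 120 nM final | medium = 50 mM Tris-HCl pH 7.5 with Mg2+, KCl, DTT, BSA | also added = T5PNP substrate, 5 mM | times = 2 h at 37 °C | technique = epi absorbance | benchmarks = high control without enzyme, low control DMSO plus TDP2 | replication = each compound tested once, singlicate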
# UHRF1 MBD2 ctr – blocks human UHRF1 binding to methylated DNA | UHRF1 binding to methylated oligo, TR-FRET | actives 0.75% (n = 370,000) | AID 687016 | inhibition, % at 4.4 µM; in the data active means inhibition above about 21%;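 further: UHRF1 SRA domain binding a hemimethylated CpG hairpin DNA probe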
# NSD2 HMT inh – inhibitors of human histone methyltransferase NSD2; O96028; NSD2 peptide methylation, AlphaScreen, 120 min; inhibition, % at 12.5 µM; actives 0.54% (n = 310,000); AID 743445; in the data active means inhibition above about 50%
# Hits are given with their value; . = inactive; / = not tested or not shown. Only some compounds are listed: those with a hit (about 1.8% of all), similar ones and a draw of the others.
SMILES,CASP6 VEID inh,LEDGF integ inh,MBD2 DNA inh,TDP2 inh,UHRF1 MBD2 ctr,NSD2 HMT inh
O=C1N/C(=C/c2cccn2-c2ccc(F)cc2)C(=O)N1Cc1ccccc1F,/,.,.,.,.,.
COC(=O)[C@H]1[C@H](CO)[C@H]2Cn3c(cccc3=O)[C@H]2N1CC1CCOCC1,70.0,/,/,/,/,/
CC(=O)N(C)C[C@@H]1Oc2cc(C#CCC3CCCC3)ccc2S(=O)(=O)N([C@H](C)CO)C[C@H]1C,.,/,/,/,/,/
O=C(c1ccc(CNS(=O)(=O)c2ccccc2)cc1)N1CCN(c2ccccn2)CC1,/,.,.,.,23,.
O=C1[C@H]2[C@@H](c3ccccc3)N[C@]3(CCCN(Cc4ccc(F)cc4)C3=O)[C@H]2C(=O)N1Cc1ccccc1,.,.,.,.,23,/
NCC[C@@H]1CC[C@H](NC(=O)C2CC2)[C@@H](CO)O1,.,/,/,/,/,/
CC(C)C(=O)N1CCN(c2ccccc2NC(=O)c2cccc3ccccc23)CC1,60.1,.,.,.,.,.
COc1ccc(C(CNC(=O)c2ccco2)N2CCOCC2)cc1 (centres undefined),.,.,.,.,.,.
NS(=O)(=O)c1ccc(NC(=O)CSc2nnc(NC3CC3)s2)cc1,36,.,.,.,.,.
CC(=O)N(c1ccccc1)c1nc(/C=C/C(=O)Nc2c(C)cc(C)cc2C)cs1,/,.,.,.,99,.
CCOC(=O)C1=CC[C@@H](c2ccccc2)[C@@H]1C(=O)c1ccc(OC)cc1,.,/,/,/,/,/
COc1ccc(OC)c(NC(=O)C2(C)CCN2C(=O)CC2CC2)c1 (centres undefined),.,.,.,.,28.2,.
Cc1ccccc1N(C)S(=O)(=O)c1nnc(NC(=O)c2ccco2)s1,69,.,.,.,.,.
CC(=O)c1ccc(NC(=O)c2ccc3nc(C)sc3c2)cc1,.,.,.,.,.,.
COC(=O)c1ccccc1NC(=O)NCc1cccnc1,/,.,.,.,.,.
O=S(=O)(N[C@H]1CC[C@@H](CCn2cc(-c3ccccc3F)nn2)O[C@H]1CO)c1ccc(Cl)cc1,.,/,/,/,/,/
C[C@@H]1CN([C@H](C)CO)S(=O)(=O)c2ccc(-c3ccccc3)cc2O[C@@H]1CN(C)C(=O)Cc1ccccc1,.,/,/,/,/,/
CCO[C@@H]1OC(C(=O)O)=C[C@H](c2ccc(C(F)(F)F)cc2)[C@H]1CCCO,.,.,.,.,77,/
COc1cc(/C=N/NC(=O)c2cc(O)cc(O)c2)ccc1OC(=O)c1ccccc1,.,.,.,.,28,.
Nc1ccc(-c2nc3ccc(N)cc3s2)cc1,.,.,.,.,.,/
NS(=O)(=O)c1cc(C(=O)NC2CCSc3ccccc32)ccc1Cl (centres undefined),80,60,96,73,102,180
O=C(O)Cn1c(=O)n(Cc2ccccc2)c2ccccc21,.,.,.,.,27.8,.
O=C1c2ccccc2NC2(CCCC2)N1O,/,.,.,.,80,.
C[C@@H](O)C#Cc1ccc([C@@H]2[C@@H](CO)N3CCCCN(S(=O)(=O)Cc4ccccc4)C[C@H]23)cc1,.,/,/,/,/,/
CN1C[C@@H]2[C@H](c3ccccc31)[C@@H](CO)N2Cc1ccccc1,.,/,/,/,/,/
SMILES,CASP6 VEID inh,LEDGF integ inh,MBD2 DNA inh,TDP2 inh,UHRF1 MBD2 ctr,NSD2 HMT inh
COc1ccc(CCNC(=O)CSc2cc(=O)[nH]c(N)n2)cc1OC,/,.,.,.,23.5,/
Cc1ccc(S(=O)(=O)N2CCN(CC(=O)Nc3ccnn3C3CCCC3)CC2)cc1,39,.,.,.,.,.
CCCCOc1ccc(C(=O)OCC(=O)N2CCOCC2)cc1,61.4,.,.,.,.,.
COc1cc(C(=O)OCC(=O)N2CCCC2=O)cc(OC)c1C,36.9,.,.,.,.,.
COc1ccc(S(=O)(=O)N[C@H]2CC[C@H](CCNC(=O)Cc3ccccn3)O[C@@H]2CO)cc1,.,/,/,/,/,/
O=C(CC1C(=O)NCCN1C/C=C/c1ccccc1)NCCc1ccncc1 (centres undefined),.,.,.,.,23,.
Cc1cccc(NC2=C/C(=N/S(=O)(=O)c3cccs3)c3ccccc3C2=O)c1,/,.,.,.,.,.
Cc1ccccc1-n1c(O)cc(=O)[nH]c1=S,.,.,.,.,21,.
Cc1c(-c2ccc(F)cc2)nc(N)c(C#N)c1-c1cccnc1,.,.,.,.,.,.
CCCC(=O)n1nc(-c2cccnc2)nc1NCc1ccc(OC)cc1,39,.,.,.,.,.
Cc1c(C(c2cccc([N+](=O)[O-])c2O)c2c(C)n(C)n(-c3ccccc3)c2=O)c(=O)n(-c2ccccc2)n1C,/,.,.,.,.,.
CO[C@@H]1CN(C)C(=O)c2ccc(NC(=O)C3CC3)cc2OC[C@@H](C)N(C(=O)c2ccccn2)C[C@H]1C,.,/,/,/,/,/
COc1cccc(NC(=O)N[C@H]2CC[C@@H](CC(=O)N3CCCCC3)O[C@@H]2CO)c1,.,/,/,/,/,/
O=S(=O)(c1ccc(F)cc1)N1CCC(c2nc3ccccc3[nH]2)CC1,.,.,.,.,.,.
COc1ccc(C2=NN(C)C(=NCc3ccccc3)SC2)cc1,.,.,.,.,.,.
CNC(=S)N/N=C/c1c(Cl)cccc1Cl,.,.,.,.,.,.
Cc1cnc(C(=O)Nc2c(-c3ccccc3)[nH][nH]c2=O)cn1,.,.,.,.,.,/
CCC12CN(C(=O)c3ccco3)CC(CC)(CN(C(=O)c3ccco3)C1)C2=O,55,.,.,.,.,.
Cc1ccc2oc(C(=O)N(Cc3ccc(N(C)C)cc3)C3CCS(=O)(=O)C3)c(C)c2c1 (centres undefined),59,.,.,.,.,.
O=C1Nc2ccccc2Nc2ccccc21,.,.,.,.,23,.
O=C(N/N=C/c1cn(Cc2cccc(F)c2)c2ccccc12)c1cc(O)cc(O)c1,57,39,27,.,66,.
CC(OC(=O)c1nn(C)c(=O)c2ccccc12)C(=O)NC1CCCCC1C (centres undefined),.,.,.,.,25.6,.
CCc1cc(=O)oc2c(CN3CCCC3)c(O)c(Cl)cc12,/,.,.,.,.,.
O=C1c2ccc(Oc3cccc([N+](=O)[O-])c3)cc2C(=O)N1c1ccccn1,.,.,.,.,.,.
C/C=C/c1ccc2c(c1)O[C@@H](CN(C)Cc1cccc(F)c1)[C@@H](C)CN([C@@H](C)CO)S2(=O)=O,.,/,/,/,/,/
CN1C(=O)c2cc(NC(=O)C3CC3)ccc2OC[C@H]2O[C@@H](CC(=O)O)CC[C@@H]21,37.1,/,/,/,/,/
